Here are results for 1 compound from ChEMBL document CHEMBL4196202, “Discovery and Structure-Based Optimization of Benzimidazole-Derived Activators of SOS1-Mediated Nucleotide Exchange on RAS” (J Med Chem, 2018).

The source made the active and inactive calls. The calls are words filed in the database; no cut-off is given here.

Data set [1] addresses T1, Son of sevenless homolog 1 (Homo sapiens) (UniProt Q07889).
T1 sequence (whole entry): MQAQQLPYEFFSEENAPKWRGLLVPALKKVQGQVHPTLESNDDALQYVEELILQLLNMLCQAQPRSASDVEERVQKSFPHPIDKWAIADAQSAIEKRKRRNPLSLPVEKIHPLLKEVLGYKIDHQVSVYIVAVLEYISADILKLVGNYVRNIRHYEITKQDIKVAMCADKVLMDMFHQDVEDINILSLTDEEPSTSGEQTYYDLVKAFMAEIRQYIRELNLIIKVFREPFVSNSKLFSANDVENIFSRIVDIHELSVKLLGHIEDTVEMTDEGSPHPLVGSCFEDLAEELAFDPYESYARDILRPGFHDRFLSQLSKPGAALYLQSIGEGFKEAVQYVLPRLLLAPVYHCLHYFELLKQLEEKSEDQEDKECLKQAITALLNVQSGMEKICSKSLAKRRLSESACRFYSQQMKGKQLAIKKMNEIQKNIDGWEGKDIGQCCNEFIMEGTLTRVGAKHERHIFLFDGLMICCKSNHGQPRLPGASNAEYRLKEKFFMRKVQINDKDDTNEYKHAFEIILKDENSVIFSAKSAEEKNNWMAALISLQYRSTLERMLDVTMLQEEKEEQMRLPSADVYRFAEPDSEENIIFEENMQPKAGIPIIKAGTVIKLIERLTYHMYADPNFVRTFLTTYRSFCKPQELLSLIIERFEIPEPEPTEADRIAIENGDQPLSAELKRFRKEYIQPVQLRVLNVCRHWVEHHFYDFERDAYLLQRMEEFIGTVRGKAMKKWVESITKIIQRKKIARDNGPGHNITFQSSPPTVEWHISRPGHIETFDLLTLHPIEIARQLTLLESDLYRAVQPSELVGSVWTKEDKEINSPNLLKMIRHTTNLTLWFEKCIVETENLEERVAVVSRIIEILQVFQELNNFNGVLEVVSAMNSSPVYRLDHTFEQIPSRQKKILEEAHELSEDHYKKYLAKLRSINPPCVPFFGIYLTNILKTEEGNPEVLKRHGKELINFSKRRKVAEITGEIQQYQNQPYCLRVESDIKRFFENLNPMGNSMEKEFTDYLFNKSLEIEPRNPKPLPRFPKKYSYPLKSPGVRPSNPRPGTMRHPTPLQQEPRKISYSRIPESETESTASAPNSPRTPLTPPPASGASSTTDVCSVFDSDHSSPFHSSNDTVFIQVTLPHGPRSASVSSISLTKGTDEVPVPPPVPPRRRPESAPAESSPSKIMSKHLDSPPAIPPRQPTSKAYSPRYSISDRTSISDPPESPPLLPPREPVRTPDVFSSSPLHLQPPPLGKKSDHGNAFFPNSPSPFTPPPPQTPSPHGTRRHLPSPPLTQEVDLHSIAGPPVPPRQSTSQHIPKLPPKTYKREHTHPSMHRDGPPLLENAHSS
Briefly: Activation of SOS1 in human HeLa cells expressing wild type KRAS assessed as increase in RAS-GTP levels at 0.3 uM incubated for 10 mins by active RAS pull-down assay. Type of data set: cell-based.

Data set [2] deals with T1, Son of sevenless homolog 1 (Homo sapiens). Kind of data set: Activation of SOS1 in human HeLa cells expressing wild type KRAS assessed as induction of ERK1/2 T202/Y204 phosphorylation at 1.5 to 100 uM incubated for 30 mins by In-cell Western assay.
The nature of data set [3]: Aqueous solubility in pH 6.8 buffer at 1 mg/mL by HPLC/DAD-UV assay. Type of data set: physicochemical. In short, it runs like this:
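Solid compound was dispensed at 1 mg/mL into McIlvaine buffer pH 6.8, with a reference dissolved in acetonitrile/water 1:1 (v/v). Dissolved concentration was quantified by HPLC-DAD-UV. Single experiment.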

The target in data set [4] is Son of sevenless homolog 1 (Homo sapiens, UniProt Q07889). Briefly: Activation of SOS1 in human NCI-H727 cells expressing KRAS G12V mutant assessed as induction of ERK1/2 T202/Y204 phosphorylation incubated for 30 mins by In-cell Western assay. Type of data set: cell-based.
Data set [5] addresses T2, Son of sevenless homolog 1 (Homo sapiens, UniProt Q07889).
T2 sequence (Q07889 whole entry): T1 sequence (whole entry)
Briefly: Activation of SOS1 in human HeLa cells expressing wild type KRAS assessed as induction of ERK1/2 T202/Y204 phosphorylation incubated for 30 mins by In-cell Western assay. Type of data set: cell-based.

Data set [6] addresses T1, Son of sevenless homolog 1 (Homo sapiens). Kind of data set: Activation of SOS1 in human NCI-H727 cells expressing KRAS G12V mutant assessed as induction of ERK1/2 T202/Y204 phosphorylation at 1.5 to 100 uM (lower range) incubated for 30 mins by In-cell Western assay. The class given is cell-based.
Data set [7] addresses T2, Son of sevenless homolog 1. Kind of data set: Binding affinity to human recombinant N-terminal His6-tagged SOS1 (564 to 1049 residues) expressed in BL21-RIL Escherichia coli by fluorescent probe S3 based fluorescence polarization anisotrophy saturation binding assay. In a few lines: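 SOS1cat (aa 564–1049) was titrated in a 16-point, 3-fold series from 10 μM top against 50 nM fluorescein probe S3. Buffer was 20 mM Tris-HCl pH 7.5, 50 mM NaCl, 1 mM magnesium chloride. Fluorescence anisotropy was read and Kd reported as mean ± SD of at least three independent experiments.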

The target of data set [8] is T1, Son of sevenless homolog 1 (Homo sapiens). Briefly: Activation of SOS1 in human HeLa cells expressing wild type KRAS assessed as increase in RAS-GTP levels at 10 to 30 uM incubated for 10 mins by active RAS pull-down assay. The class given is cell-based. In short, it runs like this: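 HeLa cells, STR-authenticated and mycoplasma-negative, were passaged at least twice after thaw (25 passages maximum). They were seeded to reach 70% confluency after 24 h, then treated. Active RAS-GTP was captured by RAF1-RBD pull-down and detected by SDS-PAGE and western blot with a pan-RAS antibody and a fluorescent secondary, read on an Odyssey imager. Total RAS and α-tubulin in the input served as loading controls.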

The target is the same in data set [9]. Kind of data set: Biphasic activity at of SOS1 in human HeLa cells expressing wild type KRAS assessed as reduction in ERK1/2 T202/Y204 phosphorylation at 1.5 to 100 uM (higher range) incubated for 30 mins by In-cell Western assay. Type of data set: cell-based.
Data set [10] shares this target. Briefly: Biphasic activity at of SOS1 in human HeLa cells expressing wild type KRAS assessed as induction of ERK1/2 T202/Y204 phosphorylation at 1.5 to 100 uM (lower range) incubated for 30 mins by In-cell Western assay. The class given is cell-based.
For data set [11] the target is unchanged. Briefly: Activation of SOS1 in human NCI-H727 cells expressing KRAS G12V mutant assessed as induction of ERK1/2 T202/Y204 phosphorylation at 1.5 to 100 uM (higher range) incubated for 30 mins by In-cell Western assay. The class given is cell-based.

Regarding `Cc1cc(Cn2c(N3CC4(CNC4)C3)nc3c(N4CCN(C)CC4)cc(Cl)cc32)cc(C)c1F`, the result in data set [1], in data set [2], in data set [6], in [8], in data set [9] and in data set [10] was Active. The outcome in data set [11] was Active. Moreover, the solubility in [3] was more than 110 µg/mL. Also, the half-maximal effective concentration (EC50) in data set [4] came to 10 µM; in data set [5], 5.9 µM. The Kd in data set [7] amounted to 0.044 µM.

The solubility is the concentration that dissolves in the medium under given conditions. Low readings indicate little dissolved substance, high ones much dissolved substance. As usually defined, the EC50 is the concentration at which the effect is half-maximal. What is called Kd is a measure of binding affinity in units of concentration.
